Values after ≈ are worked out from the molar mass of the structure shown.
What was measured:
[1] = Pseudo-first-order rate constant at pH 10 and 35 degrees Centigrade; format: ADME
Procedure, shortened: (§1)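 Parent β-lactam loss followed by HPLC, starting at 3.9 × 10^-4–1 × 10^-3 M, at 35 °C and μ = 0.5. pH was held at 10 by a pH-stat adding NaOH. Pseudo-first-order rate constants were derived, with half-lives from these rates. Some runs were done at pH 11, and the constant was taken as 1/10 of the observed value, assuming proportionality to [OH].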

[2] = Half-life is evaluated; format: ADME; procedure, shortened: as §1
[3] = tested on: Haemophilus influenzae; assay: In vitro inhibitory activity against Haemophilus influenza C.L; format: functional
Procedure, shortened: (§2)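 Agar dilution: compounds were diluted in 0.1 M phosphate buffer, pH 7.0, and mixed at 50 °C into Mueller–Hinton agar with 1% Bacto-Supplement C. Fresh overnight cultures were diluted to about 1 × 10^4 cells/μL and spotted at 1 μL. Plates were incubated overnight at 35 °C in ambient air. MIC (μg/mL) was the lowest concentration preventing visible growth.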

[4] = tested on: Klebsiella pneumoniae; assay: In vitro inhibitory activity against Klebsiella X26; format: functional; procedure, shortened: as §2
[5] = tested on: Enterobacter cloacae; assay: In vitro inhibitory activity against Enterobacter cloacae EB5; format: functional; procedure, shortened: as §2
[6] = Pseudo-first-order rate constant at pH 10, micro=0.5, 35 degrees Centigrade; format: ADME; procedure, shortened: as §1
[7] = tested on: Staphylococcus aureus; assay: In vitro inhibitory activity against Staphylococcus aureus X1.1; format: functional; procedure, shortened: as §2
[8] = tested on: Pseudomonas aeruginosa; assay: In vitro inhibitory activity against Pseudomonas aeruginosa X258; format: functional; procedure, shortened: as §2
[9] = tested on: Providencia rettgeri; assay: In vitro inhibitory activity against Proteus rettgeri C24; format: functional; procedure, shortened: as §2
[10] = tested on: Escherichia coli; assay: In vitro inhibitory activity against Escherichia coli EC14; format: functional; procedure, shortened: as §2
[11] = tested on: Streptococcus pyogenes; assay: In vitro inhibitory activity against Streptococcus pyogenes Park; format: functional; procedure, shortened: as §2
[12] = tested on: Pseudomonas aeruginosa; assay: In vitro in vitro inhibitory activity against Pseudomonas aeruginosa X258; format: functional; procedure, shortened: as §2
[13] = tested on: Escherichia coli; assay: Inhibitory activity against Escherichia coli EC14; format: functional; procedure, shortened: as §2

| Structure (SMILES) | K [1] | half-life [2] | MIC [3] | MIC [4] | MIC [5] | K [6] | MIC [7] | MIC [8] | MIC [9] | MIC [10] | MIC [11] | MIC [12] | MIC [13] |
| --- | --- | --- | --- | --- | --- | --- | --- | --- | --- | --- | --- | --- | --- |
| O=C(Cc1cccs1)N[C@@H]1C(=O)N2C(C(=O)O)=C(C(=O)O)CS[C@H]12 | 0.34 h⁻¹ | 2.04 h |  |  |  |  |  |  |  |  |  |  |  |
| CO/N=C(\C(=O)N[C@@H]1C(=O)N2C(C(=O)[O-])=C(C[n+]3ccccc3)CC[C@H]12)c1csc(N)n1 | 0.0628 h⁻¹ | 11 h | 0.5 mg/L (≈ 1.1 µM) | 0.03 mg/L (≈ 0.0657 µM) | 0.06 mg/L (≈ 0.131 µM) |  | 4 mg/L (≈ 8.76 µM) | 2 mg/L (≈ 4.38 µM) | 0.06 mg/L (≈ 0.131 µM) | 0.03 mg/L (≈ 0.0657 µM) | 0.015 mg/L (≈ 0.0329 µM) |  |  |
| COC(=O)C1=C(C(=O)O)N2C(=O)[C@@H](NC(=O)Cc3cccs3)[C@H]2CC1 |  | 0.867 h | 1 mg/L (≈ 2.74 µM) | 0.25 mg/L (≈ 0.686 µM) | 128 mg/L (≈ 351 µM) | 0.799 h⁻¹ | 0.25 mg/L (≈ 0.686 µM) | 128 mg/L (≈ 351 µM) | 8 mg/L (≈ 22 µM) | 1 mg/L (≈ 2.74 µM) |  |  |  |
| COC(=O)C1=C(C(=O)O)N2C(=O)[C@@H](NC(=O)Cc3cccs3)[C@H]2SC1 | 6.27 h⁻¹ | 0.111 h | 2 mg/L (≈ 5.23 µM) | 2 mg/L (≈ 5.23 µM) | 128 mg/L (≈ 335 µM) |  | 0.5 mg/L (≈ 1.31 µM) |  | 128 mg/L (≈ 335 µM) | 2 mg/L (≈ 5.23 µM) | 0.03 mg/L (≈ 0.0784 µM) | 128 mg/L (≈ 335 µM) |  |
| N[C@@H](C(=O)N[C@@H]1C(=O)N2C(C(=O)O)=C(Cl)CS[C@H]12)c1ccccc1 [CEFACLOR ANHYDROUS] | 0.944 h⁻¹ | 0.734 h | 1 mg/L (≈ 2.72 µM) | 0.25 mg/L (≈ 0.68 µM) | 32 mg/L (≈ 87 µM) |  | 1 mg/L (≈ 2.72 µM) | 128 mg/L (≈ 348 µM) | 128 mg/L (≈ 348 µM) | 0.25 mg/L (≈ 0.68 µM) | 0.5 mg/L (≈ 1.36 µM) |  |  |
| CO/N=C(\C(=O)N[C@@H]1C(=O)N2C(C(=O)[O-])=C(C[n+]3ccccc3)CS[C@H]12)c1csc(N)n1 | 1.85 h⁻¹ | 0.375 h | 0.06 mg/L (≈ 0.126 µM) | 0.03 mg/L (≈ 0.0632 µM) | 0.06 mg/L (≈ 0.126 µM) |  | 1 mg/L (≈ 2.11 µM) | 2 mg/L (≈ 4.21 µM) | 0.03 mg/L (≈ 0.0632 µM) | 0.03 mg/L (≈ 0.0632 µM) | 0.03 mg/L (≈ 0.0632 µM) |  |  |
| CO/N=C(\C(=O)N[C@@H]1C(=O)N2C(C(=O)O)=CCC[C@H]12)c1csc(N)n1 | 0.00565 h⁻¹ | 123 h | 0.008 mg/L (≈ 0.0219 µM) | 0.008 mg/L (≈ 0.0219 µM) | 0.06 mg/L (≈ 0.164 µM) |  | 16 mg/L (≈ 43.8 µM) | 32 mg/L (≈ 87.6 µM) | 0.008 mg/L (≈ 0.0219 µM) | 0.008 mg/L (≈ 0.0219 µM) | 0.015 mg/L (≈ 0.0411 µM) |  |  |
| O=C(Cc1cccs1)N[C@@H]1C(=O)N2C(C(=O)O)=C(C(=O)O)CC[C@H]12 | 0.0105 h⁻¹ | 66 h |  |  |  |  |  |  |  |  |  |  |  |
| CO/N=C(\C(=O)N[C@@H]1C(=O)N2C(C(=O)O)=CCS[C@H]12)c1csc(N)n1 [CEFTIZOXIME] | 0.114 h⁻¹ | 6.08 h | 0.015 mg/L (≈ 0.0391 µM) | 0.008 mg/L (≈ 0.0209 µM) | 0.06 mg/L (≈ 0.156 µM) |  | 4 mg/L (≈ 10.4 µM) | 32 mg/L (≈ 83.5 µM) | 0.008 mg/L (≈ 0.0209 µM) | 0.015 mg/L (≈ 0.0391 µM) | 0.015 mg/L (≈ 0.0391 µM) |  |  |

The remaining lines, values ahead:

| K [1] | half-life [2] | MIC [3] | MIC [4] | MIC [5] | K [6] | MIC [7] | MIC [8] | MIC [9] | MIC [10] | MIC [11] | MIC [12] | MIC [13] | Structure (SMILES) |
| --- | --- | --- | --- | --- | --- | --- | --- | --- | --- | --- | --- | --- | --- |
|  | 15.8 h | 4 mg/L (≈ 11.4 µM) | 8 mg/L (≈ 22.8 µM) | 128 mg/L (≈ 365 µM) | 0.0438 h⁻¹ | 1 mg/L (≈ 2.85 µM) | 128 mg/L (≈ 365 µM) | 128 mg/L (≈ 365 µM) | 8 mg/L (≈ 22.8 µM) | 0.25 mg/L (≈ 0.713 µM) |  |  | O=C(COc1ccccc1)N[C@@H]1C(=O)N2C(C(=O)O)=C(Cl)CC[C@H]12 |
| 0.0324 h⁻¹ | 21.4 h | 0.5 mg/L (≈ 1.43 µM) | 0.25 mg/L (≈ 0.715 µM) | 4 mg/L (≈ 11.4 µM) |  | 2 mg/L (≈ 5.72 µM) | 128 mg/L (≈ 366 µM) | 128 mg/L (≈ 366 µM) | 0.25 mg/L (≈ 0.715 µM) | 1 mg/L (≈ 2.86 µM) |  |  | N[C@@H](C(=O)N[C@@H]1C(=O)N2C(C(=O)O)=C(Cl)CC[C@H]12)c1ccccc1 [LORACARBEF ANHYDROUS] |
| 1.91 h⁻¹ | 0.363 h | 4 mg/L (≈ 9.34 µM) | 8 mg/L (≈ 18.7 µM) | 128 mg/L (≈ 299 µM) |  | 0.125 mg/L (≈ 0.292 µM) | 128 mg/L (≈ 299 µM) | 128 mg/L (≈ 299 µM) |  | 0.015 mg/L (≈ 0.035 µM) |  | 64 mg/L (≈ 149 µM) | CS(=O)(=O)OC1=C(C(=O)O)N2C(=O)[C@@H](NC(=O)COc3ccccc3)[C@H]2SC1 |
| 0.0793 h⁻¹ | 8.74 h | 16 mg/L (≈ 45.9 µM) | 64 mg/L (≈ 184 µM) | 128 mg/L (≈ 367 µM) |  | 4 mg/L (≈ 11.5 µM) | 128 mg/L (≈ 367 µM) | 128 mg/L (≈ 367 µM) | 128 mg/L (≈ 367 µM) | 1 mg/L (≈ 2.87 µM) |  |  | CC1=C(C(=O)O)N2C(=O)[C@@H](NC(=O)COc3ccccc3)[C@H]2SC1 |
| 0.368 h⁻¹ | 1.88 h | 2 mg/L (≈ 5.29 µM) | 32 mg/L (≈ 84.6 µM) | 128 mg/L (≈ 338 µM) |  | 0.25 mg/L (≈ 0.661 µM) | 128 mg/L (≈ 338 µM) | 128 mg/L (≈ 338 µM) | 128 mg/L (≈ 338 µM) | 0.12 mg/L (≈ 0.317 µM) |  |  | COCC1=C(C(=O)O)N2C(=O)[C@@H](NC(=O)COc3ccccc3)[C@H]2SC1 |
|  | 46.5 h | 8 mg/L (≈ 22.2 µM) | 8 mg/L (≈ 22.2 µM) | 128 mg/L (≈ 355 µM) | 0.0149 h⁻¹ | 0.5 mg/L (≈ 1.39 µM) | 128 mg/L (≈ 355 µM) | 128 mg/L (≈ 355 µM) | 32 mg/L (≈ 88.8 µM) | 0.25 mg/L (≈ 0.694 µM) |  |  | COCC1=C(C(=O)O)N2C(=O)[C@@H](NC(=O)COc3ccccc3)[C@H]2CC1 |
| 0.089 h⁻¹ | 7.79 h | 8 mg/L (≈ 19.5 µM) | 8 mg/L (≈ 19.5 µM) | 128 mg/L (≈ 312 µM) |  | 0.5 mg/L (≈ 1.22 µM) | 128 mg/L (≈ 312 µM) | 128 mg/L (≈ 312 µM) | 32 mg/L (≈ 78 µM) | 0.5 mg/L (≈ 1.22 µM) |  |  | CS(=O)(=O)OC1=C(C(=O)O)N2C(=O)[C@@H](NC(=O)COc3ccccc3)[C@H]2CC1 |
| 0.895 h⁻¹ | 0.774 h | 2 mg/L (≈ 5.42 µM) | 8 mg/L (≈ 21.7 µM) | 128 mg/L (≈ 347 µM) |  | 0.25 mg/L (≈ 0.678 µM) | 128 mg/L (≈ 347 µM) | 128 mg/L (≈ 347 µM) | 64 mg/L (≈ 174 µM) | 0.25 mg/L (≈ 0.678 µM) |  |  | O=C(COc1ccccc1)N[C@@H]1C(=O)N2C(C(=O)O)=C(Cl)CS[C@H]12 |
|  | 433 h | 32 mg/L (≈ 96.9 µM) | 32 mg/L (≈ 96.9 µM) | 128 mg/L (≈ 387 µM) | 0.0016 h⁻¹ | 4 mg/L (≈ 12.1 µM) | 128 mg/L (≈ 387 µM) | 128 mg/L (≈ 387 µM) | 128 mg/L (≈ 387 µM) | 1 mg/L (≈ 3.03 µM) |  |  | CC1=C(C(=O)O)N2C(=O)[C@@H](NC(=O)COc3ccccc3)[C@H]2CC1 |

Reference: ChEMBL document CHEMBL1124793, “Comparative reactivity of 1-carba-1-dethiacephalosporins with cephalosporins” (J Med Chem, 1990)
